Assay results from ChEMBL document CHEMBL1121418, “Synthesis of syn and anti isomers of 6-[[(hydroxyimino)phenyl]methyl]-1-[(1-methylethyl)sulfonyl]-1H-benzimidazol-2-amine. Inhibitors of rhinovirus multiplication” (1980).
In brackets after ≈: the same amount, converted by molar mass.

Columns and labels:
[1] = tested on: HeLa; experiment: Dose required to prevent rhinovirus type 33 plaque formation in HeLa cells by 50%ug/mL of agar overlay; assay type: functional; settings: Homo sapiens, read-out: ID50 (the source's name)
Summary of the method: (§1)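 Confluent monolayers were infected with diluted virus and allowed to adsorb for 1 h at room temperature. They were then overlaid with 1% agarose mixed 1:1 with 2× MEM (Earle's salts, 2.5% FBS), containing compound diluted from a 10000 μg/mL Me2SO stock. Incubation was at 32 °C until control plaques reached 2–10 mm. Cells were fixed with formalin–sodium acetate and stained with crystal violet, and plaques were counted. Duplicate flasks were averaged, and ID50 was estimated by plotting results between 10% and 90% inhibition.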

[2] = tested on: HeLa; experiment: Tested in plaque-reduction assay with rhinovirus type 20 at indicated concentration. and the number of plaque formed was reported at conc. 0.04 ug/mL; assay type: functional, Homo sapiens
Summary of the method: (§2)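 Virus was adsorbed onto confluent monolayers for 1 h at room temperature. Monolayers were overlaid with a 1:1 mix of 1% agarose and 2× MEM (Earle's salts, 2.5% FBS) containing compound, diluted from a 10000 μg/mL Me2SO stock. Flasks were incubated at 32 °C until control plaques reached 2–10 mm. Cells were then fixed in 10% formalin–2% sodium acetate and stained with crystal violet, and plaques were counted. Counts from duplicate flasks were averaged.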

[3] = tested on: HeLa; experiment: Dose required to prevent rhinovirus type 15 plaque formation in HeLa cells by 50%ug/mL of agar overlay; assay type: functional; settings: Homo sapiens, read-out: ID50 (the source's name); summary of the method: as §1
[4] = tested on: HeLa; experiment: Dose required to prevent rhinovirus type 14 plaque formation in HeLa cells by 50%ug/mL of agar overlay; assay type: functional, Homo sapiens; summary of the method: as §1
[5] = tested on: HeLa; experiment: Percent reduction of plaque formation by rhinovirus type 20 in HeLa cells at conc. 0.17 ug/mL.; assay type: functional, Homo sapiens; summary of the method: as §2
[6] = tested on: HeLa; experiment: Tested in plaque-reduction assay with rhinovirus type 20 at indicated concentration. and the number of plaque formed was reported at conc. 0.00 ug/mL; assay type: functional, Homo sapiens; summary of the method: as §2
[7] = tested on: HeLa; experiment: Tested in plaque-reduction assay with rhinovirus type 20 at indicated concentration. and the number of plaque formed was reported at conc. 0.02 ug/mL; assay type: functional, Homo sapiens; summary of the method: as §2
[8] = tested on: HeLa; experiment: Dose required to prevent rhinovirus type 3 plaque formation in HeLa cells by 50%ug/mL of agar overlay; assay type: functional; settings: Homo sapiens, read-out: ID50 (the source's name)
Summary of the method: (§3)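 Confluent monolayers in flasks received 0.3 mL of diluted virus and adsorbed 1 h at room temperature. They were then overlaid with 1% agarose plus 2× MEM (Earle's salts, 2.5% FBS, penicillin, streptomycin) containing compound diluted from a 10000 μg/mL Me₂SO stock. Flasks were held at 32 °C until control plaques reached 2–10 mm, then fixed with formalin-acetate and stained with crystal violet. Plaques were counted in duplicate flasks and averaged, and ID₅₀ was estimated by plotting the 10–90% inhibition points.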

[9] = tested on: HeLa; experiment: Dose required to prevent rhinovirus type 32 plaque formation in HeLa cells by 50%ug/mL of agar overlay; assay type: functional; settings: Homo sapiens, read-out: ID50 (the source's name); summary of the method: as §1
[10] = tested on: HeLa; experiment: Dose required to prevent rhinovirus type 69 plaque formation in HeLa cells by 50%ug/mL of agar overlay; assay type: functional; settings: Homo sapiens, read-out: ID50 (the source's name); summary of the method: as §1
[11] = tested on: HeLa; experiment: Percent reduction of plaque formation by rhinovirus type 20 in HeLa cells at conc. 0.35 ug/mL.; assay type: functional, Homo sapiens; summary of the method: as §2
[12] = tested on: HeLa; experiment: Dose required to prevent rhinovirus type 50 plaque formation in HeLa cells by 50%ug/mL of agar overlay; assay type: functional; settings: Homo sapiens, read-out: ID50 (the source's name); summary of the method: as §3
[13] = tested on: HeLa; experiment: Percent reduction of plaque formation by rhinovirus type 20 in HeLa cells at conc. 0.00 ug/mL.; assay type: functional, Homo sapiens; summary of the method: as §2
[14] = tested on: HeLa; experiment: Dose required to prevent rhinovirus type 48 plaque formation in HeLa cells by 50%ug/mL of agar overlay; assay type: functional; settings: Homo sapiens, read-out: ID50 (the source's name); summary of the method: as §1
[15] = tested on: HeLa; experiment: Percent reduction of plaque formation by rhinovirus type 20 in HeLa cells at conc. 0.02 ug/mL.; assay type: functional, Homo sapiens; summary of the method: as §2
[16] = tested on: HeLa; experiment: Dose required to prevent rhinovirus type 72 plaque formation in HeLa cells by 50%ug/mL of agar overlay; assay type: functional; settings: Homo sapiens, read-out: ID50 (the source's name); summary of the method: as §1
[17] = tested on: HeLa; experiment: Dose required to prevent rhinovirus type 37 plaque formation in HeLa cells by 50%ug/mL of agar overlay; assay type: functional; settings: Homo sapiens, read-out: ID50 (the source's name); summary of the method: as §3
[18] = tested on: HeLa; experiment: Tested in plaque-reduction assay with rhinovirus type 20 at indicated concentration. and the number of plaque formed was reported at conc. 0.08 ug/mL; assay type: functional, Homo sapiens; summary of the method: as §2
[19] = tested on: HeLa; experiment: Percent reduction of plaque formation by rhinovirus type 20 in HeLa cells at conc. 0.08 ug/mL.; assay type: functional, Homo sapiens; summary of the method: as §2
[20] = tested on: HeLa; experiment: Dose required to prevent rhinovirus type 16 plaque formation in HeLa cells by 50%ug/mL of agar overlay; assay type: functional; settings: Homo sapiens, read-out: ID50 (the source's name); summary of the method: as §1
[21] = tested on: HeLa; experiment: Dose required to prevent rhinovirus type 61 plaque formation in HeLa cells by 50%ug/mL of agar overlay; assay type: functional; settings: Homo sapiens, read-out: ID50 (the source's name); summary of the method: as §1
[22] = tested on: HeLa; experiment: Percent reduction of plaque formation by rhinovirus type 20 in HeLa cells at conc. 0.75 ug/mL.; assay type: functional, Homo sapiens; summary of the method: as §2
[23] = tested on: HeLa; experiment: Dose required to prevent rhinovirus type 20 plaque formation in HeLa cells by 50%ug/mL of agar overlay; assay type: functional; settings: Homo sapiens, read-out: ID50 (the source's name); summary of the method: as §1
[24] = tested on: HeLa; experiment: Tested in plaque-reduction assay with rhinovirus type 20 at indicated concentration. and the number of plaque formed was reported at conc. 0.17 ug/mL; assay type: functional, Homo sapiens; summary of the method: as §2
[25] = tested on: HeLa; experiment: Tested in plaque-reduction assay with rhinovirus type 20 at indicated concentration. and the number of plaque formed was reported at conc. 0.75 ug/mL; assay type: functional, Homo sapiens; summary of the method: as §2
[26] = tested on: HeLa; experiment: Dose required to prevent rhinovirus type 65 plaque formation in HeLa cells by 50%ug/mL of agar overlay; assay type: functional; settings: Homo sapiens, read-out: ID50 (the source's name); summary of the method: as §1
[27] = tested on: HeLa; experiment: Tested in plaque-reduction assay with rhinovirus type 20 at indicated concentration. and the number of plaque formed was reported at conc. 0.35 ug/mL; assay type: functional, Homo sapiens; summary of the method: as §2
[28] = tested on: HeLa; experiment: Percent reduction of plaque formation by rhinovirus type 20 in HeLa cells at conc. 0.04 ug/mL.; assay type: functional, Homo sapiens; summary of the method: as §2
[29] = tested on: HeLa; experiment: Tested in plaque-reduction assay with rhinovirus type 20 at indicated concentration. and the number of plaque formed was reported at conc. 1.5 ug/mL; assay type: functional, Homo sapiens; summary of the method: as §2
[30] = tested on: HeLa; experiment: Percent reduction of plaque formation by rhinovirus type 20 in HeLa cells at conc. 3.0 ug/mL.; assay type: functional, Homo sapiens; summary of the method: as §2
[31] = tested on: HeLa; experiment: Dose required to prevent rhinovirus type 70 plaque formation in HeLa cells by 50%ug/mL of agar overlay; assay type: functional; settings: Homo sapiens, read-out: ID50 (the source's name); summary of the method: as §3
[32] = tested on: HeLa; experiment: Percent reduction of plaque formation by rhinovirus type 20 in HeLa cells at conc. 1.5 ug/mL.; assay type: functional, Homo sapiens; summary of the method: as §2
[33] = tested on: HeLa; experiment: Tested in plaque-reduction assay with rhinovirus type 20 at indicated concentration. and the number of plaque formed was reported at conc. 3.0 ug/mL; assay type: functional, Homo sapiens; summary of the method: as §2

SMILES | IC50 [1] [µg/mL] | IC50 [3] [µg/mL] | Reduction [5] [%] | No. of plaques [6] | IC50 [8] [µg/mL] | IC50 [9] [µg/mL] | IC50 [10] [µg/mL] | Reduction [11] [%] | IC50 [12] [µg/mL] | Reduction [13] [%] | IC50 [14] [µg/mL] | IC50 [16] [µg/mL] | IC50 [17] [µg/mL] | No. of plaques [18] | Reduction [19] [%] | IC50 [20] [µg/mL] | IC50 [21] [µg/mL] | Reduction [22] [%] | IC50 [23] [µg/mL] | No. of plaques [24] | further results
CC(C)S(=O)(=O)n1c(N)nc2ccc(/C(=N/O)c3ccccc3)cc21 [ENVIROXIME] | 0.01 (≈ 0.0279 µM) | 0.02 (≈ 0.0558 µM) | 100 | 153 | 0.04 (≈ 0.112 µM) | 0.01 (≈ 0.0279 µM) | 0.01 (≈ 0.0279 µM) | 100 | > 0.01 | 0 | 0.03 (≈ 0.0837 µM) | 0.03 (≈ 0.0837 µM) | 0.04 (≈ 0.112 µM) | 0 | 100 | 0.02 (≈ 0.0558 µM) | 0.01 (≈ 0.0279 µM) | 100 | 0.02 (≈ 0.0558 µM) | 0 | No. of plaques [2]: 18; ID50 [4]: 0.03 pug ml-1; No. of plaques [7]: 68; Reduction [15]: 55%; No. of plaques [25]: 0; IC50 [26]: > 0.01 µg/mL; No. of plaques [27]: 0; Reduction [28]: 87%
CC(C)S(=O)(=O)n1c(N)nc2ccc(/C(=N\O)c3ccccc3)cc21 [ZINVIROXIME] | 0.1 (≈ 0.279 µM) | 0.14 (≈ 0.391 µM) | 50 | 153 | 0.37 (≈ 1.03 µM) | 0.13 (≈ 0.363 µM) | 0.08 (≈ 0.223 µM) | 67 | 0.12 (≈ 0.335 µM) | 0 | 0.28 (≈ 0.781 µM) | 0.3 (≈ 0.837 µM) | 0.25 (≈ 0.697 µM) | 127 | 16 | 0.16 (≈ 0.446 µM) | 0.07 (≈ 0.195 µM) | 100 | 0.19 (≈ 0.53 µM) | 87 | No. of plaques [29]: 0; IC50 ([4]; Homo sapiens, HeLa, read-out: ID50 (the source's name)): 0.36 µg/mL (≈ 1 µM); Reduction [30]: 100%; IC50 [31]: 0.06 µg/mL (≈ 0.167 µM); Reduction [32]: 100%; No. of plaques [33]: 0; No. of plaques [25]: 0; IC50 [26]: 0.07 µg/mL (≈ 0.195 µM); No. of plaques [27]: 49
